Tests used:
[1] = system: HL-60; assay: Antiproliferative activity against human HL60 assessed as reduction in cell growth at 100 uM by CellTiter-non radioactive cell proliferation assay; assay type: functional
[2] = system: THP-1; assay: Antiproliferative activity against human THP-1 assessed as reduction in cell growth at 100 uM by CellTiter-non radioactive cell proliferation assay; assay type: functional
[3] = system: THP-1; assay: Antiproliferative activity against human THP-1 assessed as reduction in cell growth at 20 uM by CellTiter-non radioactive cell proliferation assay; assay type: functional
[4] = system: HL-60; assay: Antiproliferative activity against human HL60 assessed as reduction in cell growth at 1 uM by CellTiter-non radioactive cell proliferation assay; assay type: functional
[5] = system: HL-60; assay: Antiproliferative activity against human HL60 assessed as reduction in cell growth at 20 uM by CellTiter-non radioactive cell proliferation assay; assay type: functional
[6] = molecular target: T1, Histone deacetylase 1 (Homo sapiens, UniProt Q13547); assay: Inhibition of recombinant human HDAC1 using Z-(Ac)Lys-AMC as substrate after 90 mins by fluorescence based micro plate assay
In short: (§1)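 Recombinant human HDAC1 or HDAC6 incubated 90 min at 37 °C with 10.5 μM ZMAL (Z-(Ac)Lys-AMC) and increasing inhibitor concentrations, using a homogeneous fluorescence assay. Fluorescence read at Ex 390/Em 460 nm.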

[7] = molecular target: T2, Peregrin (Homo sapiens, UniProt P55201); assay: Binding affinity to BRPF1 (unknown origin) by Isothermal titration calorimetry; conditions: read-out: Kd
T2 sequence (P55201 whole entry): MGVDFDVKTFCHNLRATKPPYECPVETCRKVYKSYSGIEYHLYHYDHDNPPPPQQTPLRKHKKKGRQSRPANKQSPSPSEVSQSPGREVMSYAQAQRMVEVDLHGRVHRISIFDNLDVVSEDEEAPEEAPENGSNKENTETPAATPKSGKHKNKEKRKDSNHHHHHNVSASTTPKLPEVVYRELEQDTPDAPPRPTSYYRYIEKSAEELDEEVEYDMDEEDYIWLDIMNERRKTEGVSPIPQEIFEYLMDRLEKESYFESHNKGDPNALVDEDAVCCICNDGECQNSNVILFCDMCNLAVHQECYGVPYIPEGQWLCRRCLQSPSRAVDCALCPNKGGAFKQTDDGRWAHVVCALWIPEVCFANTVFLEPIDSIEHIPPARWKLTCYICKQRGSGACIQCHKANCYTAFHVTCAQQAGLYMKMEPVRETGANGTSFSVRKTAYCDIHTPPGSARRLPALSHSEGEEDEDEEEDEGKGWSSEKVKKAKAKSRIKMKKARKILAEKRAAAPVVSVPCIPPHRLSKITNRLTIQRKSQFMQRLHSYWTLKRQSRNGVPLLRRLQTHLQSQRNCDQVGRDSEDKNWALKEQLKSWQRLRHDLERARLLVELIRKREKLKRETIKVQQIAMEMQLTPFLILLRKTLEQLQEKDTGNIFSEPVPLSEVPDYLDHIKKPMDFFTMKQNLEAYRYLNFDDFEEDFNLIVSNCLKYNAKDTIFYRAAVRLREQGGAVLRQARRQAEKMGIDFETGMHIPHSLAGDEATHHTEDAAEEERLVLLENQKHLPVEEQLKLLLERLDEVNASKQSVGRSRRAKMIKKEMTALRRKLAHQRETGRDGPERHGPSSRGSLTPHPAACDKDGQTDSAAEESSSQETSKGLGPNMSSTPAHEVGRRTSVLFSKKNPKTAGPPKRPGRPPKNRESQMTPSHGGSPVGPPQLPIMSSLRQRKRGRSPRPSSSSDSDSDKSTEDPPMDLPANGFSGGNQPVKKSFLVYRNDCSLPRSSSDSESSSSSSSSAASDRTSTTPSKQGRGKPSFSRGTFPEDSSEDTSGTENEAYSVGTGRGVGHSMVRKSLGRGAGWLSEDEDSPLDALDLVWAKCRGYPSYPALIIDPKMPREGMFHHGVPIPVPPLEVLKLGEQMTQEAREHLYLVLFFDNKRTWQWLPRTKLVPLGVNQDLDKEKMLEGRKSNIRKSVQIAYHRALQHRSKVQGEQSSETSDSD
In short: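 Isothermal titration calorimetry with recombinant BRPF1 (200–400 μM) in the injection syringe titrated into ligand (20–40 μM) in the sample cell. Kd was fitted from the titrations and reported with its P99 interval.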

[8] = molecular target: T3, Histone deacetylase 8 (Homo sapiens, UniProt Q9BY41); assay: Inhibition of human recombinant HDAC8 using H2N-Arg-His-Lys(Ac)-Lys(Ac)-AMC as substrate after 90 mins by fluorescence based micro plate assay
T3 sequence (Q9BY41 whole entry): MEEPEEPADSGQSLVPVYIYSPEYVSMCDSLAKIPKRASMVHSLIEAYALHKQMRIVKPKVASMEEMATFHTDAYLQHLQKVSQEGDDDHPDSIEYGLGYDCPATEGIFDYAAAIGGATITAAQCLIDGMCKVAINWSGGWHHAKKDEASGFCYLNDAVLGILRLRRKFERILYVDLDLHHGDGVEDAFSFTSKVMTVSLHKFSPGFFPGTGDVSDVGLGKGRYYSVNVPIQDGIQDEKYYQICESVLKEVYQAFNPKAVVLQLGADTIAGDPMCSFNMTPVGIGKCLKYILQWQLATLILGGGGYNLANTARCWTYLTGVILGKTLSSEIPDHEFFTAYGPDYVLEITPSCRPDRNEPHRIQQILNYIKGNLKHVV

[9] = molecular target: T4, Protein deacetylase HDAC6 (Homo sapiens, UniProt Q9UBN7); assay: Inhibition of recombinant human HDAC6 using Z-(Ac)Lys-AMC as substrate after 90 mins by fluorescence based micro plate assay; in short: as §1
T4 sequence (Q9UBN7 whole entry): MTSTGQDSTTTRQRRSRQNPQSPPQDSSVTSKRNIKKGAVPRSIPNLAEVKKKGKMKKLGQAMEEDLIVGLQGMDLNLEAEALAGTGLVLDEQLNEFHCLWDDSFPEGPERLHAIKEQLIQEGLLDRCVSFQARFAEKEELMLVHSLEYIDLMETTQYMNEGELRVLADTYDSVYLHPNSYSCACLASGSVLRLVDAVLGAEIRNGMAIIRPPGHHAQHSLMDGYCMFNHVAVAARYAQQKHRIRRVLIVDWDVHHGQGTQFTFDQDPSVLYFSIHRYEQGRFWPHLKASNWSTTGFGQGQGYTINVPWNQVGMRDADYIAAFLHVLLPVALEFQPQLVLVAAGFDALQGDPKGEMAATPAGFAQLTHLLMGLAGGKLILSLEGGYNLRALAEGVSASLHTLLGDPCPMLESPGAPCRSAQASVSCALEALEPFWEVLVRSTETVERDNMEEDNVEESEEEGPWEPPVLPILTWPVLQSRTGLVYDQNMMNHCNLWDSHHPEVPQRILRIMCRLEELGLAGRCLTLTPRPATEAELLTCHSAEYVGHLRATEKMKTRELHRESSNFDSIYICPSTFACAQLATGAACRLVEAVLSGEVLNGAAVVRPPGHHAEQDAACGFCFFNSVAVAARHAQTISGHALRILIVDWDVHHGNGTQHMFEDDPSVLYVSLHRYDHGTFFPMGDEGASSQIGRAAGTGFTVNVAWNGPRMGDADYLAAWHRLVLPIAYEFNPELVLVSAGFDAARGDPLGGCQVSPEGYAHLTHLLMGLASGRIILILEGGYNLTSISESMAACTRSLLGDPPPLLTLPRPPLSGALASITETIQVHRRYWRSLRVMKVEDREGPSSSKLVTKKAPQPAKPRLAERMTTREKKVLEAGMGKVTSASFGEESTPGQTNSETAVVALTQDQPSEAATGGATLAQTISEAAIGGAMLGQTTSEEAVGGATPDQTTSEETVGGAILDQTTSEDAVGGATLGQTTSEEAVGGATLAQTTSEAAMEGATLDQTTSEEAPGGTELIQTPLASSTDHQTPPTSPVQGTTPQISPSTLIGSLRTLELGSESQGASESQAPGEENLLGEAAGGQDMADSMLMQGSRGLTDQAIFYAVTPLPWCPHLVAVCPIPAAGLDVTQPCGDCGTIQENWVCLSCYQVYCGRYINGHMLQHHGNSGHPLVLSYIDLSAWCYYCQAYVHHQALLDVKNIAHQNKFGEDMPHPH

[10] = system: THP-1; assay: Antiproliferative activity against human THP-1 assessed as reduction in cell growth at 1 uM by CellTiter-non radioactive cell proliferation assay; assay type: functional
[11] = system: HL-60; assay: Antiproliferative activity against human HL60 assessed as reduction in cell growth at 4 uM by CellTiter-non radioactive cell proliferation assay; assay type: functional
In short: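 HL60 cells plated at 5000 per well and given inhibitor or DMSO vehicle immediately. Compounds diluted from 200x DMSO stocks; three replicates per concentration. Growth read by CellTiter 96 Aqueous (MTS) assay. GI50 is the concentration cutting metabolically active cells by 50% versus DMSO control, taken from absorbance against log concentration.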

[12] = molecular target: T1, Histone deacetylase 1; assay: Inhibition of recombinant human HDAC1 at 10 uM using Z-(Ac)Lys-AMC as substrate after 90 mins by fluorescence based micro plate assay; in short: as §1
[13] = molecular target: T1, Histone deacetylase 1; assay: Inhibition of recombinant human HDAC1 at 1 uM using Z-(Ac)Lys-AMC as substrate after 90 mins by fluorescence based micro plate assay; in short: as §1
[14] = molecular target: T5, Protein deacetylase HDAC6 (Homo sapiens) (UniProt Q9UBN7); assay: Inhibition of recombinant human HDAC6 at 1 uM using Z-(Ac)Lys-AMC as substrate after 90 mins by fluorescence based micro plate assay; in short: as §1
T5 sequence (whole entry): T4 sequence (Q9UBN7 whole entry)

[15] = molecular target: T5, Protein deacetylase HDAC6 (Homo sapiens); assay: Inhibition of recombinant human HDAC6 at 10 uM using Z-(Ac)Lys-AMC as substrate after 90 mins by fluorescence based micro plate assay; in short: as §1
[16] = system: THP-1; assay: Antiproliferative activity against human THP-1 assessed as reduction in cell growth at 4 uM by CellTiter-non radioactive cell proliferation assay; assay type: functional

T1 sequence (Q13547 whole entry): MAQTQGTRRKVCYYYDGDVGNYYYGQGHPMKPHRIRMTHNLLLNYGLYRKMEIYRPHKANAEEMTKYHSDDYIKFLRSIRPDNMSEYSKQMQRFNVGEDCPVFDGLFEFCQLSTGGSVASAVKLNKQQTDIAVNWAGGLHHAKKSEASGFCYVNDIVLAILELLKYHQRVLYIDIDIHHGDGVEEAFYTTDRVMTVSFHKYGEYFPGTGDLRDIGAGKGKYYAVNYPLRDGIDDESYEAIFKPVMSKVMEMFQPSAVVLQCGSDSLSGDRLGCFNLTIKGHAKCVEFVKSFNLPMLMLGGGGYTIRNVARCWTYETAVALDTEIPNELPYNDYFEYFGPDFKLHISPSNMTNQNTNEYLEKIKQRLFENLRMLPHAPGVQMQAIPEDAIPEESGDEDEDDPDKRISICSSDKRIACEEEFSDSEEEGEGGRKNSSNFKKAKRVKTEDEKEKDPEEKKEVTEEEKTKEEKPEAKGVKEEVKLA

SMILES	inhibition at 100 µM [1] [%]	inhibition at 100 µM [2] [%]	inhibition at 20 µM [3] [%]	inhibition at 1 µM [4] [%]	inhibition at 20 µM [5] [%]	IC50 [6] [nM]	Kd [7] [nM]	IC50 [8] [nM]	IC50 [9] [nM]	inhibition at 1 µM [10] [%]	inhibition at 4 µM [11] [%]	inhibition [12] [%]	inhibition [13] [%]	inhibition [14] [%]	inhibition [15] [%]	inhibition at 4 µM [16] [%]
COc1ccc(C(=O)NOCc2ccc(OC(C)=O)cc2)cc1S(=O)(=O)Nc1ccc2c(c1)cc(C)c(=O)n2C	95	27	3	0	0											
COc1ccc(C(=O)NO)cc1C(=O)Nc1ccc2c(c1)cc(C)c(=O)n2C						6900	857	65	709							
Cc1cc2cc(NS(=O)(=O)c3ccc(C(=O)NO)cc3)ccc2n(C)c1=O	34	78		3	6	797	175	908	344	0						
COc1ccc(C(=O)NO)cc1CS(=O)(=O)Nc1ccc2c(c1)cc(C)c(=O)n2C	0	0	0		0			158		0	0	29	4	14	63	
Cc1cc2cc(NS(=O)(=O)Cc3ccc(C(=O)NOCc4ccc(O)cc4)cc3)ccc2n(C)c1=O		91	1							0						
Cc1cc2cc(NCc3cc(C(=O)NO)ccc3Cl)ccc2n(C)c1=O								3190				20		28	84	
Cc1cc2cc(NC(=O)c3cc(C(=O)NO)ccc3Cl)ccc2n(C)c1=O								113								
Cc1cc2cc(NS(=O)(=O)c3cc(C(=O)NO)ccc3Cl)ccc2n(C)c1=O	33	21	8		32		234	560			29	31	13	13	59	16
COC(=O)c1ccc(CS(=O)(=O)Nc2ccc3c(c2)cc(C)c(=O)n3C)cc1	78	93	9	15	14					0						
COC(=O)c1ccc(S(=O)(=O)Nc2ccc3c(c2)cc(C)c(=O)n3C)cc1	68	95	85	5	22					0						
COc1cc(C(=O)NO)ccc1CS(=O)(=O)Nc1ccc2c(c1)cc(C)c(=O)n2C	0		0		0		1580	231			0	29	11	15	46	
Cc1cc2cc(NS(=O)(=O)Cc3cccc(C(=O)NO)c3)ccc2n(C)c1=O	0	0	0		0			465		0	0	26	2	3	33	
COc1ccc(C(=O)NO)cc1CNc1ccc2c(c1)cc(C)c(=O)n2C								555				31		40	68	
COc1ccc(C(=O)NOCc2ccccc2)cc1S(=O)(=O)Nc1ccc2c(c1)cc(C)c(=O)n2C	13		20	2												
